Bioassay records (PubChem BioAssay)
The full list was thinned out, with hits kept by preference.
NALP3 yeast inh – NALP3 inflammasome inhibitors in reconstituted yeast, primary screen, luminescence, uHTS | AID 2825, 2010 | Yeast reconstituted NLRP3/ASC/caspase-1, beta-gal luminescence, 24 h | inhibition, % at 10 µM | 330,000 compounds, 0.39% hits;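 active = inhibition of 50% or more; inactive = inhibition below 50%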
Calb FLC – C. albicans growth inhibition with fluconazole, primary screen, CaCi-2 strain, Alamar Blue fluorescence; 300,000 compounds, 0.57% hits; growth inhibition, % (no concentration beside the values); C. albicans CaCi-2 + fluconazole, 48 h; AID 1979, 2009;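 active = growth inhibition above about 58% in most replicates, limit read from the data, passing the limit was not always enough; inconclusive = exactly half the replicates above a set limit; inactive = most replicates below a set limit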;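 also: all wells also contain fluconazole at 8 µg/ml as a sub-toxic cotreatment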
PolyA inhibitor – polyadenylation inhibitors in yeast reporter cells, primary screen, luminescence, S. cerevisiae. S. cerevisiae SKY197-pL101 polyadenylation reporter, beta-gal luminescence; efflux-impaired pdr1/pdr3 knockout yeast; score 100 = 6 SD above DMSO. activity score, % at 12 µM. 300,000 compounds, 0.02% hits. AID 1875, 2009;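 active = lowest replicate activity score at least 50, where 100 means six control SD above control mean; inconclusive = lowest score under 50 but half or more replicates reach 50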;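 also: yeast exposed to compound for 9 h at 30 °C; higher score means more reporter readthrough which indicates perturbed polyadenylation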
NALP1 yeast inh – NALP1 inflammasome inhibitors in reconstituted yeast, colorimetric, S. cerevisiae, triplicate retest; inhibition, % at 10 µM; 280,000 compounds, 0.61% hits; AID 2071, 2009; S. cerevisiae NALP1/ASC/caspase-1 growth, X-gal OD620, 72 h; in the data active = inhibition mostly above about 24%, no sharp cut-off; inactive = mostly below about 32%
L major viab – Leishmania major promastigote growth inhibition, primary screen; inhibition, % at 10 µM; Leishmania major promastigotes, resazurin fluorescence viability; 200,000 compounds, 9% hits; in the data active = inhibition above about 50%;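 also: promastigotes grown with compound for 44 hours at 28 °C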
T cruzi repl – inhibitors of intracellular T. cruzi growth, primary screen, luminescence, NIH3T3 host cells. inhibition, % (test concentration not listed). T. cruzi beta-gal in NIH3T3, 90 h. 300,000 compounds, 1.4% hits;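 active = mean inhibition across valid replicates above about 55%, limit read from the data; inconclusive = mean below that limit but half or more replicates reach it; inactive = mean below it, under half of replicates reach it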;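 also: signal also drops with host cell toxicity which is not excluded here; higher percent means less beta-gal luminescence so fewer parasites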
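Incubation – ≥90 h infection period, 3 h prior cell attachment · System – NIH/3T3 fibroblasts plus reporter T. cruzi · Doses – compound pinned at 50 nL/well, DMSO · Read-out basis – percent inhibition of parasite-derived β-gal signal · Signal – luminescent β-galactosidase signal after 60 min lysis · Also added – 5000 T. cruzi trypomastigotes/well · Medium – Low-serum DMEM with 2% FBS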
Of the large screens only hits and unclear results are named; the others gave an inactive call.

COc1cc2nc(Nc3ccc(C)c(Cl)c3)nc(N)c2cc1OC	none (no result: L major viab)
O=C(Cn1ncc2c1-c1ccccc1OC2)Nc1cccc(Cl)c1	NALP1 yeast inh 38
Cc1ccc(S(=O)(=O)n2cnc3cc([N+](=O)[O-])ccc32)cc1C	none
Cc1c(C(O)CN2CCN(Cc3ccc4c(c3)OCO4)CC2)c2ccccc2n1C (configuration not stated)	L major viab 100, T cruzi repl 67
Cc1nc2c(ncn2-c2ccccc2)c(=O)n1NC(=O)CN1CCN(C)CC1	none (no result: NALP1 yeast inh, L major viab)
CCN(CC)CCn1c(NCc2ccco2)nc2ccccc21	none
CCOC(=O)C1CCCN(C(=O)C(C)(C)Oc2ccc(Cl)cc2)C1 (configuration not stated)	none
O=C(COc1ccccc1)Nc1nnc(-c2ccc3c(c2)CCCC3)o1	Calb FLC 81.5
CCOc1cc(CNn2cnnc2)cc(Br)c1OCC(=O)NC(C)(C)C	none (no result: L major viab)
Cc1ccc(Nc2nc(-c3cccnc3)nc3ccccc23)cc1	none (no result: L major viab)
c1ccc(Cn2c(CNc3nc4ccccc4n3CCN3CCCCC3)nc3ccccc32)cc1	L major viab 99.7
COCCNC(=O)CCc1c(C)nc2c(-c3ccc(F)cc3)c(C)nn2c1C	NALP1 yeast inh 36
Cc1cc(C)n(-c2nnc(C)n2/N=C/c2cc(Br)ccc2OCc2ccccc2)n1	L major viab 89.2
Clc1ccc(C2=C3CCCCn4c(-c5ccccc5)c[n+](c43)C2)cc1	Calb FLC inconclusive, L major viab 100
COc1ccc(C2C(C(=O)c3ccccc3)=C(C)Nc3nc4ccccc4n32)c(OC)c1 (configuration not stated)	L major viab 87.3
CCCN(C(=O)CSCC(=O)Nc1ccc(OC)cc1)c1c(N)n(Cc2ccccc2)c(=O)[nH]c1=O	none (no result: NALP1 yeast inh, L major viab)
CC(C)C(=O)Nc1ccccc1N1CCN(S(C)(=O)=O)CC1	none
O=C(CCCCN1CCCCC1)c1ccc2c(c1)Cc1ccccc1-2	L major viab 100, T cruzi repl 71
CC(C)C[C@@H](C(=O)NCc1ccco1)N1C(=O)N2CCc3c([nH]c4ccccc34)[C@@]2(C)C1=O	none (no result: L major viab)
CC(Sc1nnc(-c2ccco2)n1C)C(=O)N1C(C)CCCC1C (configuration not stated)	NALP1 yeast inh 36.5 (no result: L major viab)
CCn1c2ccccc2c2nc3ccccc3nc21	Calb FLC inconclusive
Cc1cccc(C)c1NC(=O)CCCSc1nnc(-c2ccc(F)cc2)n1-c1ccccc1	none
CC(O)CNCCCOc1cccc(C(F)(F)F)c1 (configuration not stated)	L major viab 66.6
Cc1ccc(NCc2ccncc2)c(Br)c1	NALP1 yeast inh 32
CCCCOc1ccc(CSC2=NCCN2)cc1[N+](=O)[O-]	NALP1 yeast inh 47, L major viab 95, T cruzi repl 66
Cc1ccccc1NS(=O)(=O)c1ccc(C(=O)N2CCCC(C(F)(F)F)C2)cc1 (configuration not stated)	none (no result: NALP1 yeast inh, L major viab)
Cc1ccccc1NC(=O)COC(=O)CNC(=O)c1sc2ccccc2c1Cl	L major viab 87
CN(Cc1ccccc1)c1nc2c(c(=O)n(C)c(=O)n2C)n1CCSc1ncccn1	none (no result: NALP1 yeast inh)
CCOc1ccc(C(C)=O)cc1CSC(=N)N	Calb FLC inconclusive
CCCCCCCOc1ccc(OC(=O)c2cccnc2)cc1	T cruzi repl 56.8
COc1ccc(C(=O)C2CCCN(C(=O)c3cccc(Cn4cccn4)c3)C2)cc1F (configuration not stated)	none (no result: L major viab)
Cc1ccc(S(=O)(=O)/N=C2\C=C(Nc3ccc(O)cc3)C(=O)c3ccccc32)cc1	none (no result: Calb FLC, PolyA inhibitor, NALP1 yeast inh, L major viab, T cruzi repl)
CCOc1cc(N2CCOCC2)c(OCC)cc1NC(=O)COC(=O)c1cccc2ccccc12	none
Cc1cc(C)n(-c2nnc(C)n2/N=C/c2ccccc2OCc2ccccc2Cl)n1	none
COc1ccc(OC)c(-n2c(SC)nnc2-c2c[nH]c3ccccc23)c1	L major viab 65
Cc1scc(C(=O)N/N=C/c2ccc(OCC(C)C)cc2)c1C	L major viab 88
COc1ccc(/C=N/NS(=O)(=O)c2ccc(F)cc2)cc1CN1CCSCC1	PolyA inhibitor inconclusive, NALP1 yeast inh 30 (no result: L major viab)
N#Cc1ccccc1OCC(=O)N1CCN(C(=O)c2ccco2)CC1	none (no result: L major viab)
COc1ccc(F)cc1S(=O)(=O)NCCN1CCOCC1	none (no result: NALP1 yeast inh, L major viab)
C#Cc1ccc(CN2CCC(Oc3cc(C(=O)NC4CC4)ccc3OC)CC2)cc1	none (no result: L major viab)
CCN(CC)CCCNC(=O)CCC(=O)Nc1ccc2nc(N3CCCCC3)cc(C)c2c1	none
Cc1ccc(NC(=S)Nc2ccc3nc(-c4ccccn4)c(-c4ccccn4)nc3c2)cc1C	L major viab 71.8 (no result: NALP3 yeast inh, Calb FLC, PolyA inhibitor, T cruzi repl)
O=C(CNC(=S)NC(=O)c1ccc(Br)o1)c1ccccc1	none
COC(=O)/C=C1/N/C(=N\c2nc(C)cc(C)n2)N(c2ccc(Cl)cc2)C1=O	L major viab 50.2
O=C(COc1ccccc1)Nc1nnc(-c2ccc(F)cc2)o1	none (no result: L major viab)
CC1CCCN(C(=O)c2cccc(S(=O)(=O)Nc3cc(C(F)(F)F)ccc3Cl)c2)C1 (configuration not stated)	Calb FLC 94 (no result: NALP3 yeast inh)
Cc1cccc(NC(=O)c2ccc(Cl)c(S(=O)(=O)N3CCCCC3)c2)n1	none (no result: NALP1 yeast inh, L major viab)
COc1cc(NC(=O)CN2CCCCC2C)c(C)cc1[N+](=O)[O-] (configuration not stated)	L major viab 69.3
O=C(Nc1ccccc1N1CCOCC1)c1cccc(NS(=O)(=O)c2ccc(F)c(F)c2)c1	L major viab 70.4
Cc1ccc(C[n+]2cc(-c3ccc(Cl)cc3)n3c2CCC3)cc1	none (no result: L major viab, T cruzi repl)
COc1ccc(S(=O)(=O)N2CCN(C(=O)c3ccc([N+](=O)[O-])o3)CC2)cc1	T cruzi repl 56 (no result: L major viab)
CSc1nc(C(=O)N2CCCC(C(=O)c3ccc(Cl)cc3)C2)cs1 (configuration not stated)	none
O=C(CCC(=O)N1CCN(c2ccccc2F)CC1)c1ccc(F)cc1	Calb FLC inconclusive (no result: L major viab)
Cc1cc2nc(C)c(Cc3ccccc3)c(=O)n2[nH]1	L major viab 97.5
CCOC(=O)c1ccccc1NS(=O)(=O)c1ccc(OCC)cc1	NALP1 yeast inh 30
O=C(NCc1nc2ccccc2[nH]1)C1=C[C@@H](c2csc3ccccc23)C[C@@H](OCc2ccc(CO)cc2)O1	L major viab 95
